pIC50: −log10 of the molar value.
What was measured:
[1] = molecular target: C-C chemokine receptor type 5 (Homo sapiens, UniProt P51681); assay: Inhibitory concentration for displacement of [125I]-MIP-1 alpha from recombinant human CC chemokine receptor 5 (CCR5) expressed in CHO cell; assay type: cell-based
Outline: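 Competitive binding to CCR5 on CHO cell membranes, read as displacement of [125I]-labeled MIP-1α. IC50 values are means of triplicate determinations. Standard errors were normally <15% within an assay. Assay-to-assay variation was within ±2-fold, judged from a standard compound.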

HeLa [2] = assay: Antiviral activities in a cell culture HIV-1 infectivity inhibition assay using HeLa cells plus 50% normal human serum; assay type: functional
HeLa [3] = assay: Antiviral activities in a cell culture HIV-1 infectivity inhibition assay using HeLa cells; assay type: functional; conditions: Homo sapiens

C-C chemokine receptor type 5, sequence (P51681 whole entry): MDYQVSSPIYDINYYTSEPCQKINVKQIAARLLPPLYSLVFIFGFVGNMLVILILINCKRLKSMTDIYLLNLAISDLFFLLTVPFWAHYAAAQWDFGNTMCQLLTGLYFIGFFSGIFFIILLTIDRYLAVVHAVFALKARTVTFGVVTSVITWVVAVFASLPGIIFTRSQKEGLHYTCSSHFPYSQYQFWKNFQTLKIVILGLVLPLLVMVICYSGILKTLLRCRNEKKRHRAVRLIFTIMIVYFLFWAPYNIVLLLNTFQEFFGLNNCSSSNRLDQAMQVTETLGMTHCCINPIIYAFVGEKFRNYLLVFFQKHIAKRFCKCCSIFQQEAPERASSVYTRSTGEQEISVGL

Structure (SMILES)	pIC50 [1]	IC90 (HeLa [3]) [nM]	IC90 (HeLa [2]) [nM]
CCn1nc(Cc2ccc(S(=O)(=O)c3ccccc3)cc2)cc1C1CCN(C[C@H]2CN([C@@H](C(=O)O)C3CCCCC3)C[C@@H]2c2cccc(F)c2)CC1	9.10	0.4	33
CCOc1ccc(Cc2cc(C3CCN(C[C@H]4CN([C@@H](C(=O)O)[C@@H](C)CC)C[C@@H]4c4cccc(F)c4)CC3)n(CC)n2)cc1F	9.15	< 0.14	11
CCCOc1ccc(Cc2cc(C3CCN(C[C@H]4CN([C@@H](C(=O)O)C5CCCCC5)C[C@@H]4c4cccc(F)c4)CC3)n(CC)n2)cc1	9.15	1.2	100
CCn1nc(Cc2cccc(C#N)c2)cc1C1CCN(C[C@H]2CN([C@@H](C(=O)O)C(C)C)C[C@@H]2c2cccc(F)c2)CC1	8.77	3.7	100
CC[C@@H](C)[C@H](C(=O)O)N1C[C@H](CN2CCC(c3cc(Cc4ccc5ccccc5c4)nn3CC)CC2)[C@@H](c2cccc(F)c2)C1	9.70	< 0.14	300
CCn1nc(Cc2ccc(F)cc2F)cc1C1CCN(C[C@H]2CN([C@@H](C(=O)O)C(C)C)C[C@@H]2c2cccc(F)c2)CC1	8.30	100	> 300
CC[C@@H](C)[C@H](C(=O)O)N1C[C@H](CN2CCC(c3cc(Cc4ccc(C(C)(C)C)cc4)nn3CC)CC2)[C@@H](c2cccc(F)c2)C1	9.10	1.2	300
CCn1nc(Cc2ccc(F)cc2F)cc1C1CCN(C[C@H]2CN([C@@H](C(=O)O)C3CCCCC3)C[C@@H]2c2cccc(F)c2)CC1	8.82	0.4	33
CCn1nc(Cc2ccc(OC3CCC3)cc2)cc1C1CCN(C[C@H]2CN([C@@H](C(=O)O)C(C)C)C[C@@H]2c2cccc(F)c2)CC1	9.22	1.2	100
CC[C@@H](C)[C@H](C(=O)O)N1C[C@H](CN2CCC(c3cc(Cc4ccc(OC5CC5)cc4)nn3CC)CC2)[C@@H](c2cccc(F)c2)C1	9.52	< 0.14	33
CCn1nc(Cc2ccc(OC)c(C#N)c2)cc1C1CCN(C[C@H]2CN([C@@H](C(=O)O)C(C)C)C[C@@H]2c2cccc(F)c2)CC1	9.10	1.2	300
CCn1nc(Cc2ccc(OC)cc2)cc1C1CCN(C[C@H]2CN([C@@H](C(=O)O)C(C)(C)C)C[C@@H]2c2cccc(F)c2)CC1	8.82	< 0.14	33
CCCOc1ccc(Cc2cc(C3CCN(C[C@H]4CN([C@@H](C(=O)O)C(C)(C)C)C[C@@H]4c4cccc(F)c4)CC3)n(CC)n2)cc1	9.10	0.4	300
CC[C@H](C)[C@H](C(=O)O)N1C[C@H](CN2CCC(c3cc(Cc4ccc5ccccc5c4)nn3CC)CC2)[C@@H](c2cccc(F)c2)C1	9.52	< 0.14	300
CCn1nc(Cc2ccc(O)cc2)cc1C1CCN(C[C@H]2CN([C@@H](C(=O)O)C(C)C)C[C@@H]2c2cccc(F)c2)CC1	9.22	1.2	33

More lines, in order of rising pIC50 [1], values ahead:

pIC50 [1]	IC90 (HeLa [3]) [nM]	Structure (SMILES)	IC90 (HeLa [2]) [nM]
8.49	100	CCn1nc(Cc2cc(C(F)(F)F)cc(C(F)(F)F)c2)cc1C1CCN(C[C@H]2CN([C@@H](C(=O)O)C(C)C)C[C@@H]2c2cccc(F)c2)CC1	> 300
8.57	3.7	CC[C@@H](C)[C@H](C(=O)O)N1C[C@H](CN2CCC(c3cc(Cc4cccc(CN)c4)nn3CC)CC2)[C@@H](c2cccc(F)c2)C1	33
8.59	0.4	CC[C@@H](C)[C@H](C(=O)O)N1C[C@H](CN2CCC(c3cc(Cc4ccc(OC)c(OC)c4)nn3CC)CC2)[C@@H](c2cccc(F)c2)C1	33
8.68	11	CC[C@H](C)[C@H](C(=O)O)N1C[C@H](CN2CCC(c3cc(Cc4cc(C(F)(F)F)cc(C(F)(F)F)c4)nn3CC)CC2)[C@@H](c2cccc(F)c2)C1	> 300
8.70	3.7	CCn1nc(Cc2ccc(C(F)(F)F)cc2)cc1C1CCN(C[C@H]2CN([C@@H](C(=O)O)C(C)C)C[C@@H]2c2cccc(F)c2)CC1	100
8.89	0.4	CCn1nc(Cc2ccc(S(=O)(=O)c3ccccc3)cc2)cc1C1CCN(C[C@H]2CN([C@@H](C(=O)O)C(C)C)C[C@@H]2c2cccc(F)c2)CC1	33
8.89	3.7	CCn1nc(Cc2ccc(Cl)cc2)cc1C1CCN(C[C@H]2CN([C@@H](C(=O)O)C(C)C)C[C@@H]2c2cccc(F)c2)CC1	300
8.92	1.2	CCCOc1ccc(Cc2cc(C3CCN(C[C@H]4CN([C@@H](C(=O)O)[C@H](C)CC)C[C@@H]4c4cccc(F)c4)CC3)n(CC)n2)cc1	300
8.96	3.7	CCn1nc(Cc2ccc(OCc3ccccc3)cc2)cc1C1CCN(C[C@H]2CN([C@@H](C(=O)O)C(C)(C)C)C[C@@H]2c2cccc(F)c2)CC1	300
9.10	0.4	CCCCOc1ccc(Cc2cc(C3CCN(C[C@H]4CN([C@@H](C(=O)O)C5CCCCC5)C[C@@H]4c4cccc(F)c4)CC3)n(CC)n2)cc1	33
9.10	< 0.14	CC[C@H](C)[C@H](C(=O)O)N1C[C@H](CN2CCC(c3cc(Cc4ccc(OC(C)C)cc4)nn3CC)CC2)[C@@H](c2cccc(F)c2)C1	33
9.15	< 0.14	CCn1nc(Cc2ccc3c(c2)OCO3)cc1C1CCN(C[C@H]2CN([C@@H](C(=O)O)C(C)(C)C)C[C@@H]2c2cccc(F)c2)CC1	33
9.22	1.2	CCn1nc(Cc2ccc(OCC(F)(F)F)cc2)cc1C1CCN(C[C@H]2CN([C@@H](C(=O)O)C(C)(C)C)C[C@@H]2c2cccc(F)c2)CC1	100
9.30	< 0.14	CCn1nc(Cc2ccccc2F)cc1C1CCN(C[C@H]2CN([C@@H](C(=O)O)C3CCCCC3)C[C@@H]2c2cccc(F)c2)CC1	33
9.30	< 0.14	CCn1nc(Cc2ccc(OC(F)F)cc2)cc1C1CCN(C[C@H]2CN([C@@H](C(=O)O)C(C)C)C[C@@H]2c2cccc(F)c2)CC1	100
9.30	11	CCn1nc(Cc2ccc(O)cc2)cc1C1CCN(C[C@H]2CN([C@@H](C(=O)O)C3CCCCC3)C[C@@H]2c2cccc(F)c2)CC1	33
9.40	3.7	CCn1nc(Cc2ccc(Oc3ccccc3)cc2)cc1C1CCN(C[C@H]2CN([C@@H](C(=O)O)C(C)(C)C)C[C@@H]2c2cccc(F)c2)CC1	300
9.40	< 0.14	CCOc1ccc(Cc2cc(C3CCN(C[C@H]4CN([C@@H](C(=O)O)C(C)C)C[C@@H]4c4cccc(F)c4)CC3)n(CC)n2)cc1F	100
9.52	< 0.14	CC[C@H](C)[C@H](C(=O)O)N1C[C@H](CN2CCC(c3cc(Cc4ccc(C)cc4)nn3CC)CC2)[C@@H](c2cccc(F)c2)C1	11
9.70	< 0.14	CCn1nc(Cc2cccc3ccccc23)cc1C1CCN(C[C@H]2CN([C@@H](C(=O)O)C(C)(C)C)C[C@@H]2c2cccc(F)c2)CC1	11

Reference: ChEMBL document CHEMBL1147446, “Antagonists of human CCR5 receptor containing 4-(pyrazolyl)piperidine side chains. Part 3: SAR studies on the benzylpyrazole segment” (Bioorg Med Chem Lett, 2004)
